From ChEMBL document CHEMBL2046441, “Synthesis and SAR of 4-aminocyclopentapyrrolidines as N-type Ca²⁺ channel blockers with analgesic activity” (Bioorg Med Chem, 2012)

What was measured:
[1] = Inhibition of Voltage-dependent N-type calcium channel in human IMR32 cells by FLIPR based Ca(2+) flux assay; format: cell-based, IMR-32
In short: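 IMR32 cells were plated at 120,000/well and grown 48 h at 37 °C, 5% CO₂. Cells were loaded with Calcium 4 dye in HBSS/1 mM HEPES pH 7.4 for 1.5 h at room temperature, with antagonists present for 1 h of loading.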

[2] = Inhibition of L-type calcium channel in mouse ND7/23 cells by FLIPR based Ca(2+) flux assay; format: cell-based
In short: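 ND7/23 cells were grown in DMEM with 10% heat-inactivated FBS and seeded at 5.0 × 10⁴ cells/well. After 24 h at 37 °C, 5% CO₂, cells were loaded with calcium dye in HBSS/20 mM HEPES pH 7.4 for 1.5 h at room temperature. Compounds were added for 3 min, then channels were activated with HBSS containing 50 mM KCl/2.5 mM CaCl₂.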

Rattus norvegicus [3] = test: Analgesic activity in Sprague-Dawley rat acute inflammatory pain model assessed as inhibition of carrageenan-induced thermal hypersensitivity of paw withdrawal latency at 30 mg/kg, ip dosed 30 mins before thermal hypersensitivity assessment; format: functional; conditions: route intraperitoneal
In short: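 Male Sprague-Dawley rats (200–350 g) received 3, 10 or 30 mg/kg ip in 10% DMSO/PEG 400, n = 6. Dosing was 30 min before testing, and testing was 2 h after intraplantar carrageenan in the right hind paw. Hargreaves radiant heat on 30 °C glass, 4.50 amp, 20.48 s cutoff; each paw tested 3 times ~5 min apart. PWL is the mean of the two shortest latencies.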

Rattus norvegicus [4] = test: Analgesic activity in Sprague-Dawley rat osteoarthritis pain model assessed as increase in maximum compressive grip force at 30 mg/kg, ip dosed 30 mins before grip force assessment; format: functional; conditions: route intraperitoneal
In short: (§1)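 Male Sprague-Dawley rats (200–350 g) were tested at least 21 days after MIA injection. Dosing was 3, 10 or 30 mg/kg ip in 10% DMSO/PEG 400, 30 min before testing; n = 12 per group. Hindlimb grip force was measured twice ~2 min apart to get CFmax, normalised to body weight. Vehicle group set as 0%, age-matched naive group as 100%.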

Rattus norvegicus [5] = test: Analgesic activity in ip dosed Sprague-Dawley rat osteoarthritis pain model assessed as increase in maximum compressive grip force dosed 30 mins before grip force assessment; format: functional, organism-based; in short: as §1
Rattus norvegicus [6] = test: Analgesic activity in Sprague-Dawley rat persistent pain model assessed as inhibition of flinching behavior at 30 mg/kg, ip dosed 30 mins before formalin challenge measured for 20 mins following formalin challenge; format: functional; conditions: route intraperitoneal
In short: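 Male Sprague-Dawley rats (200–350 g) were dosed ip in 10% DMSO/PEG 400 (3, 10, 30 mg/kg; n = 6) 30 min before formalin. They then received 50 µl of 5% formalin s.c. into the dorsal right hind paw. Flinches of the injected paw were counted 30–50 min after injection (phase II), sampling one 60 s period per 5 min interval.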

Rattus norvegicus [7] = test: Neurotoxicity in Sprague-Dawley rat assessed as induction of rotarod performance deficit at 3 to 30 mg/kg, ip and measured once animals were placed back on rotarod apparatus for 3 consecutive testing trials 30 mins following compound dosing; format: toxicity, organism-based; set-up: dose 3-30 mg/kg, route intraperitoneal; conditions: in vivo, 0.5 h
In short: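 Male rats first receive three training sessions on an accelerating rod, 0–20 rpm over 60 s. Dosing is 3, 10, 30 mg/kg ip in 10% DMSO/PEG400, n = 6 per group. There are 3 consecutive trials at 30 min post-dose, recording fall latency with a 60 s cut-off.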

Rattus norvegicus [8] = test: Cardiovascular toxicity in anesthetized Sprague-Dawley rat assessed as changes in mean arterial pressure at 10 mg/kg, iv by hemodynamic function study; format: organism-based, Artery; set-up: dose 10 mg/kg, route intravenous; conditions: in vivo
Rattus norvegicus [9] = test: Cardiovascular toxicity in anesthetized Sprague-Dawley rat assessed as changes in heart rate at 10 mg/kg, iv by hemodynamic function study; format: organism-based; set-up: dose 10 mg/kg, route intravenous; conditions: in vivo
Rattus norvegicus [10] = test: Cardiovascular toxicity in anesthetized Sprague-Dawley rat assessed as changes in dp/dt rate at 10 mg/kg, iv by hemodynamic function study; format: organism-based; set-up: dose 10 mg/kg, route intravenous; conditions: in vivo
[11] = Therapeutic index, ratio of cardiovascular effect in Sprague-Dawley rat at 10 mg/kg, iv to EC50 for analgesic activity in ip dosed Sprague-Dawley rat osteoarthritis pain model; format: organism-based; set-up: dose 10 mg/kg, route intravenous; conditions: in vivo, read-out: TI
[12] = target: Voltage-gated L-type calcium channel (Rattus norvegicus, UniProt P22002+Q02485+P27732); test: Inhibition of L-type calcium channel in Sprague-Dawley rat aorta assessed as relaxation of Kcl-induced tissue contraction by aortic ring relaxation assay; format: tissue-based
[13] = Aqueous solubility of the compound; format: physicochemical; conditions: buffer
[14] = Protein binding in plasma; format: ADME, cell-free; conditions: read-out: PPB
[15] = Stability in human liver microsomes assessed as compound remaining measured after 30 mins; format: ADME, Microsome; conditions: read-out: Stability
In short: (§2)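 Compound is incubated with human or rat liver microsomes, and percent parent remaining is measured after 30 min.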

[16] = Stability in rat liver microsomes assessed as compound remaining measured after 30 mins; format: ADME, Microsome; conditions: read-out: Stability; in short: as §2
[17] = Bioavailability in ip dosed Sprague-Dawley rat; format: ADME, organism-based; conditions: in vivo
[18] = target: Voltage-dependent N-type calcium channel subunit alpha-1B (Rattus norvegicus, UniProt Q02294); test: Inhibition of rat Cav2.2 expressed in HEK293 cells under inactivating depolarizing conditions at holding potential of -80 to -95 mV and stepped to 0 mV once every 5 seconds by whole cell patch clamp assay
Voltage-dependent N-type calcium channel subunit alpha-1B, sequence (Q02294 whole entry): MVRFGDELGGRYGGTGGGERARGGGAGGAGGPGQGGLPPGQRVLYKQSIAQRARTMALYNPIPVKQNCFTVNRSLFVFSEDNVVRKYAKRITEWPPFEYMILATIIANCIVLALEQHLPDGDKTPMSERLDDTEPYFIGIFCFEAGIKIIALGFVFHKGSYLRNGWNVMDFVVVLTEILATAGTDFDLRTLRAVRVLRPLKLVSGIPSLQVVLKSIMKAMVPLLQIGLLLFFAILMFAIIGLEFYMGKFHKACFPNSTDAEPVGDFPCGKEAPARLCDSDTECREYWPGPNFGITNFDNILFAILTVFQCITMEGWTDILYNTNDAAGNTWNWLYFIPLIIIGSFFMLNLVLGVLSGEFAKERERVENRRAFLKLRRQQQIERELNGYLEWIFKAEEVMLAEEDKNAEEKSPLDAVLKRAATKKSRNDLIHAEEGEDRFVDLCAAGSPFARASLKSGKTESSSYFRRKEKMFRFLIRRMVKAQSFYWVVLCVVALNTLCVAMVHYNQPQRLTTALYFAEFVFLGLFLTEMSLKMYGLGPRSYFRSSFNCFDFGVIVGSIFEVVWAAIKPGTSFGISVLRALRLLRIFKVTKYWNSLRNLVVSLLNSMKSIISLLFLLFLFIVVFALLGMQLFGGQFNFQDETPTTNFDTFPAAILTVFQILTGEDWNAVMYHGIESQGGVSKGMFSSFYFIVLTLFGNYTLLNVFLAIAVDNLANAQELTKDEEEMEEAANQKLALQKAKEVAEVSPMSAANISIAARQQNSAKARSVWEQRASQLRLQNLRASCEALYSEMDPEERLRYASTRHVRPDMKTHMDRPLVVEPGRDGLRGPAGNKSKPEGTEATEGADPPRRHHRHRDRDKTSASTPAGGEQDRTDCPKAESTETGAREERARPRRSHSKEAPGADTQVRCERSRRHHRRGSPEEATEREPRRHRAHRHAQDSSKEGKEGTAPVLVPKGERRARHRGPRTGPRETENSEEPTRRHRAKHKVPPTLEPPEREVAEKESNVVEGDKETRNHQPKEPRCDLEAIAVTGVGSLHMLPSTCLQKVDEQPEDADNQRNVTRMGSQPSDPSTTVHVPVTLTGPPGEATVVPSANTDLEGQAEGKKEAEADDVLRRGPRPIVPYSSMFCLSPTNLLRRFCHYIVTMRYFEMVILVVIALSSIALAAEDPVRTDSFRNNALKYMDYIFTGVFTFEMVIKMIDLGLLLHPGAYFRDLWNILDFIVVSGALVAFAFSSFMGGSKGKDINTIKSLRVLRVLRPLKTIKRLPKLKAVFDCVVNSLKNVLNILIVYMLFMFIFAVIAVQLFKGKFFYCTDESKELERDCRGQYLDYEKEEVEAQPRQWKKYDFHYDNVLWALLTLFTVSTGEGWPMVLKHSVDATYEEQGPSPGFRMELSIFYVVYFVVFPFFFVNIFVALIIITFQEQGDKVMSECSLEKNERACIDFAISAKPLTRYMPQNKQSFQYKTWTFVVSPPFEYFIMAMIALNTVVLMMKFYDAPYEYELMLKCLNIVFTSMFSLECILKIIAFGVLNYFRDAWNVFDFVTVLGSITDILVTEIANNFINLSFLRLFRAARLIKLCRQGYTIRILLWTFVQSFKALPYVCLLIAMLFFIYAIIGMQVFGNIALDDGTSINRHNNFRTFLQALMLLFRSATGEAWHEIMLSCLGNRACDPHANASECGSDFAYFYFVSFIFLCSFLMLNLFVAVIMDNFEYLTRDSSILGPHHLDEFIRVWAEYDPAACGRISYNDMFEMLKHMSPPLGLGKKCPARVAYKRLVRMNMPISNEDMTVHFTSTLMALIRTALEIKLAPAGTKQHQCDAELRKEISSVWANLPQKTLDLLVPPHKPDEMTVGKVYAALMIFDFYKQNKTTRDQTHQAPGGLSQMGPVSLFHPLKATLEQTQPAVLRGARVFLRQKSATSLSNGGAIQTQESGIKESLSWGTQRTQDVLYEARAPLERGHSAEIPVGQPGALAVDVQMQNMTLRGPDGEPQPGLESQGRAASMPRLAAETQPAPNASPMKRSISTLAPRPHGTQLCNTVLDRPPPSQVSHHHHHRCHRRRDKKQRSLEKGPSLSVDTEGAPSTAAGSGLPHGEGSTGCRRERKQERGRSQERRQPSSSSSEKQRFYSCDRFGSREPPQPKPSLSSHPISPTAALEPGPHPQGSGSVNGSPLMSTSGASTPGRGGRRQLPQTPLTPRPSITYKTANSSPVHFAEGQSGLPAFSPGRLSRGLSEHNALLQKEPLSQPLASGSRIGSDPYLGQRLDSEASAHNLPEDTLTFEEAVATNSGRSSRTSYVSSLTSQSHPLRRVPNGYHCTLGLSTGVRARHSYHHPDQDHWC

Rattus norvegicus [19] = test: Analgesic activity in Sprague-Dawley rat persistent pain model assessed as inhibition of flinching behavior at 10 mg/kg, ip dosed 30 mins before formalin challenge measured for 20 mins following formalin challenge
Rattus norvegicus [20] = test: Analgesic activity in ip dosed Sprague-Dawley rat acute inflammatory pain model assessed as reduction in carrageenan-induced thermal hypersensitivity of paw withdrawal latency dosed 30 mins before thermal hypersensitivity assessment; format: functional, organism-based
In short: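 Male rats 200–350 g; 10% DMSO/PEG400 vehicle; doses 3, 10, 30 mg/kg ip, n = 6. Carrageenan is injected into the plantar surface of the right hind paw. After 2 h, a Hargreaves radiant heat stimulus is applied on 30 °C glass, with cut-off 20.48 s. Both paws are tested in 3 trials about 5 min apart. Latency is taken as the mean of the two shortest readings.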

[21] = target: Voltage-dependent N-type calcium channel subunit alpha-1B (Rattus norvegicus) (UniProt Q02294); conditions: HEK293, 0.3 uM
Voltage-dependent N-type calcium channel subunit alpha-1B (Rattus norvegicus), sequence (Q02294 whole entry, looked up): as the sequence (Q02294 whole entry) above

[22] = target: Voltage-dependent N-type calcium channel subunit alpha-1B (Rattus norvegicus) (UniProt Q02294); conditions: HEK293, 0.3 uM; remark: listed apart in the source
[23] = Homo sapiens, IMR-32, read-out: IC50
[24] = Homo sapiens, IMR-32, read-out: pIC50 (converted)

| Structure (SMILES) | IC50 [1, 23] [µM] | IC50 [1, 24] [µM] | IC50 ([2]; read-out: IC50) [µM] | IC50 ([2]; read-out: pIC50 (converted)) [µM] | also measured |
| --- | --- | --- | --- | --- | --- |
| O=C(N[C@H]1CC[C@H]2CN(Cc3ccccc3)C[C@H]21)C1(c2ccccc2)CCCC1 (racemic) | 1.93 | 1.95 | 4.84 | 4.79 | – |
| O=C(N[C@H]1CC[C@H]2CN(Cc3ccccc3F)C[C@H]21)C(C1CCCCC1)C1CCCCC1 | 1.12 | 1.12 | > 30 | – | – |
| O=C(N[C@@H]1CC[C@@H]2CN(Cc3cccc(C(F)(F)F)c3)C[C@@H]21)C(C1CCCCC1)C1CCCCC1 | 1.4 | – | > 30 | – | – |
| O=C(N[C@H]1CC[C@H]2CN(Cc3ccc(F)cc3)C[C@H]21)C(C1CCCCC1)C1CCCCC1 | 0.74 | 0.741 | 22.9 | 22.9 | – |
| O=C(N[C@H]1CC[C@H]2CN(Cc3ccccc3)C[C@H]21)C(C1CCCCC1)C1CCCCC1 | – | – | – | – | pIC50 ([1]; imr-32): 4.78; IC50 ([1]; imr-32, read-out: IC50): 16.5 µM |
| O=C(N[C@H]1CC[C@H]2CN(Cc3cccc(C(F)(F)F)c3)C[C@H]21)C1CCCCC1 (racemic) | 1.26 | 1.26 | 16.1 | 16.2 | – |
| O=C(N[C@@H]1CC[C@@H]2CN(Cc3ccccc3)C[C@@H]21)C(c1ccccc1)C1CCCCC1 (mixture of isomers) | 1.06 | 1.07 | > 30 | – | – |
| O=C(N[C@H]1CC[C@H]2CN(Cc3ccccc3)C[C@H]21)C(C1CCCCC1)C1CCCCC1 (relative stereo) | – | – | > 30 | – | pIC50 ([1]; imr-32): 5.33; IC50 ([1]; imr-32, read-out: IC50): 4.67 µM |
| CCC(CC)C(=O)N[C@H]1CC[C@H]2CN(Cc3cccc(C(F)(F)F)c3)C[C@H]21 (racemic) | 2.07 | 2.09 | 19 | 19.1 | – |
| CC(C)C(C(=O)N[C@@H]1CC[C@@H]2CN(Cc3ccccc3)C[C@@H]21)c1ccccc1 (mixture of isomers) | 1.46 | 1.48 | 7.21 | 7.24 | – |
| O=C(N[C@H]1CC[C@H]2CN(Cc3cccc(C(F)(F)F)c3)C[C@H]21)C(C1CCCCC1)C1CCCCC1 [listing 1 of 2 here] | – | 0.468 | – | – | Emax at 30 mg/kg (Rattus norvegicus [3]): 67%; Emax at 30 mg/kg (Rattus norvegicus [4]): 87%; EC50 (Rattus norvegicus [5]): 2 µM; inhibition in vivo at 30 mg/kg (Rattus norvegicus [6]): 51%; Activity (Rattus norvegicus [7]): Non-toxic; Activity (Rattus norvegicus [8]): Non-toxic; Activity (Rattus norvegicus [9]): Non-toxic; Activity (Rattus norvegicus [10]): Non-toxic; selectivity ratio [11]: > 15; IC50 ([1]; imr-32, read-out: IC50): 0.46 µM; EC50 [12]: 46 µM; inhibition (INH) ([12]; rat): Dose-dependent effect; solubility [13]: < 3 µM; fraction unbound [14]: < 0.01; remaining at 0.5 h [15]: < 5%; remaining at 0.5 h [16]: < 5%; bioavailability [17]: 41%; IC50 [18]: 0.041 µM; inhibition in vivo at 10 mg/kg (Rattus norvegicus [19]): 51% |
| O=C(N[C@H]1CC[C@H]2CN(Cc3cccc(C(F)(F)F)c3)C[C@H]21)C1CCCCCC1 (racemic) | 0.56 | 0.562 | 9.3 | 13.8 | – |
| O=C(N[C@H]1CC[C@H]2CN(Cc3cccc(OC(F)(F)F)c3)C[C@H]21)C(C1CCCCC1)C1CCCCC1 | 0.51 | 0.417 | > 30 | – | – |
| CCCC(CCC)C(=O)N[C@H]1CC[C@H]2CN(Cc3cccc(C(F)(F)F)c3)C[C@H]21 (relative stereo) | 0.95 | 0.955 | 20.1 | 20.4 | – |
| O=C(N[C@H]1CC[C@H]2CN(Cc3cccc(C(F)(F)F)c3)C[C@H]21)C(c1ccc(F)cc1)c1ccc(F)cc1 (relative stereo) | 0.64 | 0.646 | 7.1 | 7.08 | – |
| O=C(N[C@H]1CC[C@H]2CN(Cc3cccc(C(F)(F)F)c3)C[C@H]21)C(C1CCCCC1)C1CCCCC1 [listing 2 of 2 here] | – | – | – | – | Activity (Rattus norvegicus [20]): Dose-dependent effect; Activity (Rattus norvegicus [5]): Dose-dependent effect; inhibition [21]: 49%; inhibition [22]: 77% |
| O=C(N[C@H]1CC[C@H]2CN(Cc3ccccc3)C[C@H]21)C(c1ccccc1)C1CCCC1 (relative stereo) | 0.92 | 0.933 | 5.15 | 5.13 | – |
| O=C(N[C@H]1CC[C@H]2CN(Cc3ccccc3)C[C@H]21)C1(c2ccccc2)CCCCC1 (relative stereo) | 1.04 | 1.02 | 5.56 | 5.62 | – |
| Cc1cccc(CN2C[C@@H]3CC[C@H](NC(=O)C(C4CCCCC4)C4CCCCC4)[C@@H]3C2)c1 | 0.86 | 0.851 | 22.3 | 22.4 | – |
| O=C(N[C@H]1CC[C@H]2CN(Cc3cccc(F)c3)C[C@H]21)C(C1CCCCC1)C1CCCCC1 | 0.99 | 0.977 | > 30 | – | – |
| O=C(N[C@H]1CC[C@H]2CN(Cc3cccc(C(F)(F)F)c3)C[C@H]21)C(C1CCCCC1)C1CCCCC1 (relative stereo) | – | – | > 30 | – | pIC50 ([1]; imr-32): 5.97; IC50 ([1]; imr-32, read-out: IC50): 1.07 µM |
| O=C(N[C@H]1CC[C@H]2CN(Cc3cccc(C(F)(F)F)c3)C[C@H]21)C(c1ccccc1)c1ccccc1 (racemic) | 0.67 | 0.661 | 6.3 | 6.31 | – |
| O=C(N[C@H]1CC[C@H]2CN(Cc3cccc(C(F)(F)F)c3)C[C@H]21)C1CCCC1 (relative stereo) | 2.31 | 2.29 | 12.8 | 12.9 | – |
| CC(C)C(C(=O)N[C@H]1CC[C@H]2CN(Cc3cccc(C(F)(F)F)c3)C[C@H]21)c1ccccc1 (mixture of isomers) | 0.36 | 0.355 | 5 | 5.01 | – |
| O=C(N[C@H]1CC[C@H]2CN(Cc3ccccc3C(F)(F)F)C[C@H]21)C(C1CCCCC1)C1CCCCC1 | 2.43 | 2.45 | > 30 | – | – |
